What was measured:
[1] = biological target: Serine/threonine-protein kinase RIO2 (Homo sapiens, UniProt Q9BVS4); assay: Displacement of tracer K5 from N-terminal nanoluciferase-tagged RIOK2 (unknown origin) expressed in HEK293 cells measured after 2 hrs by NanoBRET assay; format: cell-based
[2] = biological target: T1, Homeodomain-interacting protein kinase 1 (Homo sapiens, UniProt Q86Z02); assay: Inhibition of human HIPK1 (158 to 555 residues) using myelin ba as substrate incubated for 40 mins in presence of [gamma33P]ATP by radiometric scintillation analysis
T1 sequence (Q86Z02 whole entry, the tested form may be a part): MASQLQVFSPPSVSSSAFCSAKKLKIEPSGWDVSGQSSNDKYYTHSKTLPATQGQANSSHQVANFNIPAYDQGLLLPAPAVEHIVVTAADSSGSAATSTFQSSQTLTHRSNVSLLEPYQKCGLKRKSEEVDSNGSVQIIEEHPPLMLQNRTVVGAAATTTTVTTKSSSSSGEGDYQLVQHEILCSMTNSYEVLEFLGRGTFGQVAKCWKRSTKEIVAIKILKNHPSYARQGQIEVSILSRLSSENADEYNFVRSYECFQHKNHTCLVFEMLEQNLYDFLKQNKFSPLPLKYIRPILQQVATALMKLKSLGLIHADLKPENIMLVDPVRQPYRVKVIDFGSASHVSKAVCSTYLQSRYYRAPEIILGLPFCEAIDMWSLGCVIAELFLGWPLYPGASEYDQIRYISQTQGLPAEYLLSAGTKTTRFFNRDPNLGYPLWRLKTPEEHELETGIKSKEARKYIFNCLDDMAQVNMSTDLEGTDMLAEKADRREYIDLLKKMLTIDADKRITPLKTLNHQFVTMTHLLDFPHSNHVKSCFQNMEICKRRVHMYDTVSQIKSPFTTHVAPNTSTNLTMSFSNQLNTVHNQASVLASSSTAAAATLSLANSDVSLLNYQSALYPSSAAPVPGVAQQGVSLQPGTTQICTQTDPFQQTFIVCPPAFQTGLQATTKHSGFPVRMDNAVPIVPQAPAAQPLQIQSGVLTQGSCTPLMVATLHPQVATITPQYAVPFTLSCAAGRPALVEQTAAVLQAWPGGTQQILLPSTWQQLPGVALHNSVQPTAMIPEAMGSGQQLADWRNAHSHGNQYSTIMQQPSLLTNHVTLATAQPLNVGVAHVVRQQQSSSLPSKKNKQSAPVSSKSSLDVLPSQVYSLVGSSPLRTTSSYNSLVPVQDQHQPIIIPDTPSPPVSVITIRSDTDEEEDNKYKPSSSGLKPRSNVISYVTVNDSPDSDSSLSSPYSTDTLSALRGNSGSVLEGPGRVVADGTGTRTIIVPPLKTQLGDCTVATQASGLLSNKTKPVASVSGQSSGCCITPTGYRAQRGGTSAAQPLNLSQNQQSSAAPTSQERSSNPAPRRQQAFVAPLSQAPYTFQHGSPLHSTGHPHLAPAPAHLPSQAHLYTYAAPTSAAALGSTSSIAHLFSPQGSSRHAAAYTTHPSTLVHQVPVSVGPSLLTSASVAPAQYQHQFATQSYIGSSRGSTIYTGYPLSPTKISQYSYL
Procedure, shortened: (§1)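 Eurofins radiometric enzymatic kinase assay run at the Km of ATP for each kinase. Activity was read as incorporation of radiolabelled ATP into a peptide substrate, in a homogeneous format.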

[3] = biological target: T2, Mitogen-activated protein kinase 10 (Homo sapiens, UniProt P53779); assay: Inhibition of full length recombinant human MAPK10 using peptide substrate incubated for 40 mins in presence of [gamma33P]ATP by radiometric scintillation analysis; procedure, shortened: as §1
T2 sequence (P53779 whole entry): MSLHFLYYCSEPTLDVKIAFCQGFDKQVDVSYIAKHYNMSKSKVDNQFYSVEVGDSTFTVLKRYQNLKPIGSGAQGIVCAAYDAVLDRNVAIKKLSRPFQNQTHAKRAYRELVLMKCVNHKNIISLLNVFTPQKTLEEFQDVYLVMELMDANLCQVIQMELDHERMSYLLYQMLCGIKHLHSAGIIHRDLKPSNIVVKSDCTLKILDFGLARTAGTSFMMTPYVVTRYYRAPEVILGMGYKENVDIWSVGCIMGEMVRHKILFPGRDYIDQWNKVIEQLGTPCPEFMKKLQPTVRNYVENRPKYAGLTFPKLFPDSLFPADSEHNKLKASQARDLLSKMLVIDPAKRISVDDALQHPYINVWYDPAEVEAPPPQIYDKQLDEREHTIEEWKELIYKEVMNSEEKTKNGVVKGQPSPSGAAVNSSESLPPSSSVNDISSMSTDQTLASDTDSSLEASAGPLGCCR

[4] = biological target: T2, Mitogen-activated protein kinase 10; assay: Binding affinity to full length recombinant human MAPK10 using peptide substrate incubated for 40 mins in presence of [gamma33P]ATP by radiometric scintillation analysis; procedure, shortened: as §1
[5] = biological target: T1, Homeodomain-interacting protein kinase 1; assay: Binding affinity to human HIPK1 (158 to 555 residues) using myelin ba as substrate incubated for 40 mins in presence of [gamma33P]ATP by radiometric scintillation analysis; procedure, shortened: as §1
[6] = biological target: T3, SNF-related serine/threonine-protein kinase (Homo sapiens, UniProt Q9NRH2); assay: Binding affinity to recombinant human SNRK E97G/P116A mutant (1 to 505 residues) using KKLRRTLSFAEPG peptide as substrate incubated for 40 mins in presence of [gamma33P]ATP by radiometric scintillation analysis; procedure, shortened: as §1
T3 sequence (Q9NRH2 whole entry): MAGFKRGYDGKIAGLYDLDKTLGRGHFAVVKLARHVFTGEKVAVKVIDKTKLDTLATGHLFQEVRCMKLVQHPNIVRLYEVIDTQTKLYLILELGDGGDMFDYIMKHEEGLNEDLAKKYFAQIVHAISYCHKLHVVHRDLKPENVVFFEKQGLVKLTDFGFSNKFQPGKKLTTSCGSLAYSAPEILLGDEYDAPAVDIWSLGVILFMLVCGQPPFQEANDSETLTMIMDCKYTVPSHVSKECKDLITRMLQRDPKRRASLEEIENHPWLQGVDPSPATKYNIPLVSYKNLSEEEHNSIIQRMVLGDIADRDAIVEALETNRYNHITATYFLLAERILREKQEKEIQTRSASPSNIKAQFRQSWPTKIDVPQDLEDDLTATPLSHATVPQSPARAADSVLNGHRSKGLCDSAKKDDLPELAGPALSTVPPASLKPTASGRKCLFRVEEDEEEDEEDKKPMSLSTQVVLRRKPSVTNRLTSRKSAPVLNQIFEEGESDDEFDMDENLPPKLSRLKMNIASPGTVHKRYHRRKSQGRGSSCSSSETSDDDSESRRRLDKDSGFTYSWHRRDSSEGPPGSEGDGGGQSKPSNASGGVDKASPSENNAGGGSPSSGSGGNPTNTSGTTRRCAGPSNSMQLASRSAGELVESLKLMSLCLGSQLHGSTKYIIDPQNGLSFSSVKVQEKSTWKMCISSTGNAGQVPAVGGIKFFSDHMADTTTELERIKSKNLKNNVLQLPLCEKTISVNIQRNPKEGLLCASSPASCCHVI

[7] = biological target: T4, Mitogen-activated protein kinase 8 (Homo sapiens, UniProt P45983); assay: Binding affinity to full length recombinant human MAPK8 using ATF2 as substrate incubated for 40 mins in presence of [gamma33P]ATP by radiometric scintillation analysis; procedure, shortened: as §1
T4 sequence (P45983 whole entry): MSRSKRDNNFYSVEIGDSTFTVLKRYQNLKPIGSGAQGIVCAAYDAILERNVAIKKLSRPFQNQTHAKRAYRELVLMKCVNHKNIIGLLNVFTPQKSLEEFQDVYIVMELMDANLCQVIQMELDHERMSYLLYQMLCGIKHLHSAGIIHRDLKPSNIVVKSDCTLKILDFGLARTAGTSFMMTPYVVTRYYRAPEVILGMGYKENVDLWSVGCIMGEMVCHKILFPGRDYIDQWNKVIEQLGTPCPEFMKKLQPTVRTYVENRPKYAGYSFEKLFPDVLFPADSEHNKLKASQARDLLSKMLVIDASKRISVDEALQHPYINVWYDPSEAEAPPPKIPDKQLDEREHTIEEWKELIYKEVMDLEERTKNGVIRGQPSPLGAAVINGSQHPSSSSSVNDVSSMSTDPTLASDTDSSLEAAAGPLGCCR

[8] = biological target: T4, Mitogen-activated protein kinase 8; assay: Inhibition of full length recombinant human MAPK8 using ATF2 as substrate incubated for 40 mins in presence of [gamma33P]ATP by radiometric scintillation analysis; procedure, shortened: as §1
[9] = biological target: T5, Glycogen synthase kinase-3 alpha (Homo sapiens, UniProt P49840); assay: Inhibition of recombinant human GSK3alpha S449A mutant (2 to end residues) using YRRAAVPPSPSLSR peptide as substrate incubated for 40 mins in presence of [gamma33P]ATP by radiometric scintillation analysis
T5 sequence (P49840 whole entry): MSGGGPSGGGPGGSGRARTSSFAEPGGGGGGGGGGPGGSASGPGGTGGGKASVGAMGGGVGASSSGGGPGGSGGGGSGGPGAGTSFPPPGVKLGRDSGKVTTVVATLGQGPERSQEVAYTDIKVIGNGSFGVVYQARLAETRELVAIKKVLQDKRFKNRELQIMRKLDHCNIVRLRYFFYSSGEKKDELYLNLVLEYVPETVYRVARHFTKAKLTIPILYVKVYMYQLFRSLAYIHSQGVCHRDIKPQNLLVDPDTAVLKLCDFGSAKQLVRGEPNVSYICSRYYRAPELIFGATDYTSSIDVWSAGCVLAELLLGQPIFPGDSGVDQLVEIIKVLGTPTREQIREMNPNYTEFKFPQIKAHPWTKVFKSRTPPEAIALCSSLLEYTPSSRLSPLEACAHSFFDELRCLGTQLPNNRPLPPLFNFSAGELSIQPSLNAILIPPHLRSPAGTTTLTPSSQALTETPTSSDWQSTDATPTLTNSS
Procedure, shortened: (§2)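 Orthogonal homogeneous enzymatic kinase assay, run by a contract provider. GSK3α activity was read as incorporation of radiolabelled ATP into a peptide substrate. ATP was at its Km.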

[10] = biological target: T5, Glycogen synthase kinase-3 alpha; assay: Binding affinity to recombinant human GSK3alpha S449A mutant (2 to end residues) using YRRAAVPPSPSLSR peptide as substrate incubated for 40 mins in presence of [gamma33P]ATP by radiometric scintillation analysis; procedure, shortened: as §2
[11] = biological target: T3, SNF-related serine/threonine-protein kinase; assay: Inhibition of recombinant human SNRK E97G/P116A mutant (1 to 505 residues) using KKLRRTLSFAEPG peptide as substrate incubated for 40 mins in presence of [gamma33P]ATP by radiometric scintillation analysis; procedure, shortened: as §1

Chain of Serine/threonine-protein kinase RIO2 (Q9BVS4 whole entry, the tested form may be a part): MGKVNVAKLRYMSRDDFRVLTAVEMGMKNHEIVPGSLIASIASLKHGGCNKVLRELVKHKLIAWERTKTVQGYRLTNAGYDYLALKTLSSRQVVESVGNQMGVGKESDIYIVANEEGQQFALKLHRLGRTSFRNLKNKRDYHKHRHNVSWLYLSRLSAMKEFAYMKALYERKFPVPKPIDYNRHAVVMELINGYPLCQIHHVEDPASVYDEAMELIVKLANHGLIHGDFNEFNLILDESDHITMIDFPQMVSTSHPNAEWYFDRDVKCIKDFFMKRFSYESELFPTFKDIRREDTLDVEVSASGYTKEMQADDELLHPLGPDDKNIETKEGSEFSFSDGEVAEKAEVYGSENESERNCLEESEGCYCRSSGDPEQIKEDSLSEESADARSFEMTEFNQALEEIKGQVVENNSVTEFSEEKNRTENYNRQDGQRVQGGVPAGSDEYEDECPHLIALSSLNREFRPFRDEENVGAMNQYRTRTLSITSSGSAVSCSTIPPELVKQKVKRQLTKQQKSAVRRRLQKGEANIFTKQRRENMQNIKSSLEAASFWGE

Question: Cc1ccnc(NC(=O)COc2ccc3ccccc3c2)c1 was tested. Which IC50 [1] did it give?
Answer: The IC50 was greater than 30 µM.

Question: COc1ccnc(NC(=O)Cc2ccc(C)c(C)c2)c1 was tested. Which IC50 [1] did it give?
Answer: Its IC50 is 28 µM.

Question: For COc1ccc2cc([C@@H](C)C(=O)Nc3cc(C)ccn3)ccc2c1, which IC50 [1] is on record?
Answer: Its IC50 is 7.6 µM.

Question: CCc1ccnc(NC(=O)Cc2ccc3ccccc3c2)c1 was tested. Which IC50 [1] did it give?
Answer: The IC50 was 14.5 µM.

Question: COc1ccnc(NC(=O)[C@@H](C)c2ccc3cc(OC)ccc3c2)c1 was tested. Which IC50 [1] did it give?
Answer: Its IC50 is 5.3 µM.

Question: Which IC50 [1] does the source give for Cc1ccnc(NC(=O)Cc2ccc3c(c2)OCO3)c1 here?
Answer: The IC50 was greater than 30 µM.

Question: What does the source list for Cc1ccnc(NC(=O)Cc2ccc3ccccc3c2)c1?
Answer: IC50 [2]: > 10 µM; IC50 [3]: 4.7 µM; Kd [4]: 0.34 µM; Kd [5]: 1.1 µM; Kd [6]: 0.89 µM; Kd [7]: 0.22 µM; IC50 [8]: > 10 µM; IC50 [9]: 5.2 µM; Kd [10]: 0.87 µM; IC50 [11]: > 10 µM

Question: For O=C(Cc1ccc2ccccc2c1)Nc1cc(Br)ccn1, which IC50 [1] is on record?
Answer: The IC50 was 13.4 µM.

Question: O=C(Cc1ccc2ccccc2c1)Nc1cc(Cl)ccn1 was tested. Which IC50 [2] did it give?
Answer: The IC50 was greater than 10 µM.

Question: And the IC50 [3]?
Answer: Its IC50 is 0.52 µM.

Question: What about the IC50 [1] of the same compound?
Answer: Its IC50 is 5 µM.

Question: What about the IC50 [8] of the same compound?
Answer: Its IC50 is greater than 10 µM.

Question: What about the IC50 [9] of the same compound?
Answer: The IC50 was 0.86 µM.

Question: What about the IC50 [11] of the same compound?
Answer: The IC50 was greater than 10 µM.

Question: How did the IC50 [2] turn out when COc1ccc2cc([C@H](C)C(=O)Nc3cc(C)ccn3)ccc2c1 was run?
Answer: The IC50 was greater than 10 µM.

Question: What about the IC50 [3] of the same compound?
Answer: Its IC50 is 5.1 µM.

Question: What about the IC50 [1] of the same compound?
Answer: Its IC50 is 6.6 µM.

Question: And the IC50 [8]?
Answer: Its IC50 is greater than 10 µM.

Question: What about the IC50 [9] of the same compound?
Answer: Its IC50 is 4.5 µM.

Question: What about the IC50 [11] of the same compound?
Answer: Its IC50 is greater than 10 µM.

Question: Which IC50 [1] does the source give for Cc1ccnc(NC(=O)Cc2ccc3c(c2)OCCO3)c1 here?
Answer: The IC50 was greater than 30 µM.

Question: With COc1ccc2cc(C(C)C(=O)Nc3cc(C)ccn3)ccc2c1 (racemic) as the compound, how does the IC50 [2] read?
Answer: Its IC50 is greater than 10 µM.

Question: What about the IC50 [3] of the same compound?
Answer: The IC50 was 0.78 µM.

Question: What about the IC50 [1] of the same compound?
Answer: The IC50 was 5.2 µM.

Question: And the IC50 [8]?
Answer: Its IC50 is greater than 10 µM.

Question: What about the IC50 [9] of the same compound?
Answer: The IC50 was 1.9 µM.

Question: And the IC50 [11]?
Answer: Its IC50 is greater than 10 µM.

Question: For O=C(Cc1ccc2ccccc2c1)Nc1cc(C(F)(F)F)ccn1, which IC50 [1] is on record?
Answer: Its IC50 is 7.5 µM.

Question: What does the source list for COc1ccnc(NC(=O)Cc2ccc3ccccc3c2)c1?
Answer: IC50 [2]: > 10 µM; IC50 [3]: 1.3 µM; IC50 [1]: 5.2 µM; IC50 [8]: > 10 µM; IC50 [9]: 4.8 µM; IC50 [11]: > 10 µM

Question: For Cc1ccnc(NC(=O)CCc2ccc3ccccc3c2)c1, which IC50 [1] is on record?
Answer: The IC50 was greater than 30 µM.

Question: COc1ccnc(NC(=O)Cc2ccc(-c3ccccc3)cc2)c1 was tested. Which IC50 [1] did it give?
Answer: Its IC50 is 7.6 µM.

Source: ChEMBL document CHEMBL4680068, “Towards a RIOK2 chemical probe: cellular potency improvement of a selective 2-(acylamino)pyridine series” (RSC Med Chem, 2021)
